Source: ChEMBL document CHEMBL4602706, “Natural Product Evodiamine with Borate Trigger Unit: Discovery of Potent Antitumor Agents against Colon Cancer” (ACS Med Chem Lett, 2020)
Activity calls are given as the source filed them. No cut-off for these calls is given here.

Columns and labels:
[1] = test system: HCT-116; assay: Antiproliferative activity against human HCT116 cells incubated for 72 hrs by CCK8 assay; type: functional, cell-based; details: Homo sapiens, HCT-116, 72 h; read-out: IC50
In short: (§1)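 HCT116, MCF-7 and A549 human cancer cell lines; antiproliferative activity read out by CCK8 assay. Evodiamine derivatives and camptothecin served as positive controls.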

[2] = test system: A549; assay: Antiproliferative activity against human A549 cells incubated for 72 hrs by CCK8 assay; type: functional, cell-based; details: Homo sapiens, A549, 72 h; read-out: IC50; in short: as §1
[3] = test system: MCF7; assay: Antiproliferative activity against human MCF7 cells incubated for 72 hrs by CCK8 assay; type: functional, cell-based; details: Homo sapiens, MCF7, 72 h; read-out: IC50; in short: as §1
[4] = biological target: T1, DNA topoisomerase II (Homo sapiens) (UniProt P11388+Q02880); assay: Inhibition of Top2 (unknown origin) at 50 uM using supercoiled pBR322 plasmid DNA as substrate incubated for 30 mins by PI staining based agarose gel electrophoresis analysis; type: protein assay
[5] = biological target: T2, DNA topoisomerase 1 (Homo sapiens) (UniProt P11387); assay: Inhibition of Top1 (unknown origin) at 125 uM using supercoiled pBR322 plasmid DNA as substrate incubated for 15 mins by PI staining based agarose gel electrophoresis analysis
T2 sequence (whole entry): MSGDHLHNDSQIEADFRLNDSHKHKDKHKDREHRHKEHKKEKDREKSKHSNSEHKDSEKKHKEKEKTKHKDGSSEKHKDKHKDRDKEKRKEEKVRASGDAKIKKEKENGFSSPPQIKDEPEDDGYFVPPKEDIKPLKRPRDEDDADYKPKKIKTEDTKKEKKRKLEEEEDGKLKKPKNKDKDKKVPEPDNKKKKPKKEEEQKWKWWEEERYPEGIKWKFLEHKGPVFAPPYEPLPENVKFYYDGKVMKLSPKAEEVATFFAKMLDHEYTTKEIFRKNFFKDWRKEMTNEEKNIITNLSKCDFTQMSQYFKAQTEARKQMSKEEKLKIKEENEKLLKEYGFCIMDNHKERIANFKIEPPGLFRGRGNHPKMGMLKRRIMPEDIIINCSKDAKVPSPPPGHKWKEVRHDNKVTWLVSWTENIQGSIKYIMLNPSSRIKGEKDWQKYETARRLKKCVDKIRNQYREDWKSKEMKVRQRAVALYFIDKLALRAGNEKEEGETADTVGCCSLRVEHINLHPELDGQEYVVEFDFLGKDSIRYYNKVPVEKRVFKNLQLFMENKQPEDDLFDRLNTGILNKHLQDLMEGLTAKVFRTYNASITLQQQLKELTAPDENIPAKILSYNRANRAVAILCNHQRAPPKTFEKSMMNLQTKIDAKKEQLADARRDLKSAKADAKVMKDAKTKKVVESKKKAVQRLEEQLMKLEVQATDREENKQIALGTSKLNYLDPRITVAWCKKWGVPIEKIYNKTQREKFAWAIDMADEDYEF
In short: (§2)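 Top1 inhibition tested at 500, 250 and 125 μM, and over 27.9 to 250 μM for selected compounds.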

[6] = biological target: T2, DNA topoisomerase 1 (Homo sapiens); assay: Inhibition of Top1 (unknown origin) at 500 uM using supercoiled pBR322 plasmid DNA as substrate incubated for 15 mins by PI staining based agarose gel electrophoresis analysis; in short: as §2
[7] = biological target: T1, DNA topoisomerase II (Homo sapiens); assay: Inhibition of Top2 (unknown origin) using supercoiled pBR322 plasmid as substrate incubated for 30 mins by PI staining based agarose gel electrophoresis analysis; type: protein assay
[8] = test system: HCT-116; assay: Induction of cell cycle arrest in human HCT116 cells assessed as accumulation at G1 phase at 0.2 uM incubated for 24 hrs by propidium iodide staining based flow cytometry (reference value: 38.49 to 51.18%); type: functional
[9] = test system: HCT-116; assay: Induction of cell cycle arrest in human HCT116 cells assessed as accumulation at S phase at 0.05 uM incubated for 24 hrs by propidium iodide staining based flow cytometry (reference value: 30.31 to 40.69%); type: functional
[10] = test system: HCT-116; assay: Induction of cell cycle arrest in human HCT116 cells assessed as accumulation at G1 phase at 0.4 uM incubated for 24 hrs by propidium iodide staining based flow cytometry (reference value: 38.49 to 51.18%); type: functional
[11] = biological target: T2, DNA topoisomerase 1 (Homo sapiens); assay: Inhibition of Top1 (unknown origin) at 83.3 uM using supercoiled pBR322 plasmid DNA as substrate incubated for 15 mins by PI staining based agarose gel electrophoresis analysis
[12] = test system: HCT-116; assay: Induction of cell cycle arrest in human HCT116 cells assessed as accumulation at S phase at 0.2 uM incubated for 24 hrs by propidium iodide staining based flow cytometry (reference value: 30.31 to 40.69%); type: functional
[13] = Drug metabolism in PBS buffer assessed as H2O2-mediated 3-Fluoro-10-hydroxy-14-methyl-8,13,13b,14-tetrahydro-7H-indolo[2',3':3,4]pyrido[2,1-b]quinazolin-5-one release rate at pH 7.4 incubated for 8 hrs in presence of 0.05 mM H2O2 by HPLC analysis; type: physicochemical; details: pH 7.4, 8 h
In short: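 Release of the parent compound after treatment with H2O2 at varied concentrations, including 0.05 mM, in PBS pH 7.4. Analysed by HPLC.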

[14] = test system: HCT-116; assay: Induction of apoptosis in human HCT116 cells assessed as apoptotic cells at 0.2 uM incubated for 48 hrs by AnnexinV-FITC/PI staining based flow cytometric analysis (reference value: 6.25 to 8.23%); type: functional
In short: (§3)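 HCT116 cells exposed to 0.05, 0.2 or 0.4 μM for 48 h. Apoptotic cells quantified by flow cytometry, n = 3.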

[15] = test system: HCT-116; assay: Induction of cell cycle arrest in human HCT116 cells assessed as accumulation at S phase at 0.4 uM incubated for 24 hrs by propidium iodide staining based flow cytometry (reference value: 30.31 to 40.69%); type: functional
[16] = Drug metabolism in human HCT116 cells assessed as 3-Fluoro-10-hydroxy-14-methyl-8,13,13b,14-tetrahydro-7H-indolo[2',3':3,4]pyrido[2,1-b]quinazolin-5-one release by measuring parent compound retention time incubated for 8 hrs by UPLC-QTOF/MS analysis; type: ADME, cell-based; details: hct-116, 8 h
In short: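 Compounds incubated with HCT116 cells; culture media analysed by HPLC after 8, 48 and 72 h. Relative release rate taken from relative peak areas; parent and product identified by retention time.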

[17] = test system: HCT-116; assay: Induction of apoptosis in human HCT116 cells assessed as apoptotic cells at 0.4 uM incubated for 48 hrs by AnnexinV-FITC/PI staining based flow cytometric analysis (reference value: 6.25 to 8.23%); type: functional; in short: as §3
[18] = test system: HCT-116; assay: Induction of apoptosis in human HCT116 cells incubated for 48 hrs by AnnexinV-FITC/PI staining based flow cytometric analysis; type: functional, cell-based
[19] = Metabolic stability in mouse liver microsomes assessed as half life at 1 uM preincubated with compound followed by NADPH addition measured upto 45 mins by LC-MS/MS analysis; type: ADME, Microsome
In short: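 In vitro stability in liver microsomes; terminal half-life determined.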

[20] = test system: HCT-116; assay: Induction of cell cycle arrest in human HCT116 cells assessed as accumulation at G2 phase at 0.2 uM incubated for 24 hrs by propidium iodide staining based flow cytometry (reference value: 18.51 to 20.82%); type: functional
[21] = test system: HCT-116; assay: Induction of cell cycle arrest in human HCT116 cells assessed as accumulation at G1 phase at 0.05 uM incubated for 24 hrs by propidium iodide staining based flow cytometry (reference value: 38.49 to 51.18%); type: functional
[22] = test system: HCT-116; assay: Induction of cell cycle arrest in human HCT116 cells assessed as accumulation at G2 phase at 0.05 uM incubated for 24 hrs by propidium iodide staining based flow cytometry (reference value: 18.51 to 20.82%); type: functional
[23] = test system: HCT-116; assay: Induction of cell cycle arrest in human HCT116 cells assessed as accumulation at G2 phase at 0.4 uM incubated for 24 hrs by propidium iodide staining based flow cytometry (reference value: 18.51 to 20.82%); type: functional
[24] = Drug metabolism in human HCT116 cells assessed as 3-Fluoro-10-hydroxy-14-methyl-8,13,13b,14-tetrahydro-7H-indolo[2',3':3,4]pyrido[2,1-b]quinazolin-5-one release at 0.2 mM by UPLC-QTOF/MS analysis relative to control; type: ADME, cell-based; details: hct-116, 200 µM, TDE = time-dependent effect
[25] = test system: HCT-116; assay: Induction of apoptosis in human HCT116 cells assessed as apoptotic cells at 0.05 uM incubated for 48 hrs by AnnexinV-FITC/PI staining based flow cytometric analysis (reference value: 6.25 to 8.23%); type: functional; in short: as §3

| SMILES | IC50 [1] [nM] | IC50 [2] [nM] | IC50 [3] [nM] | inhibition [4] | inhibition [5] | inhibition [6] | further results |
| --- | --- | --- | --- | --- | --- | --- | --- |
| CC[C@@]1(O)C(=O)OCc2c1cc1n(c2=O)Cc2cc3ccccc3nc2-1 [CAMPTOTHECIN] | 9 | 39 | 84 | – | – | – | – |
| CN1c2ccc(F)cc2C(=O)N2CCc3c(n(C(=O)OC(C)(C)C)c4ccc(OCc5ccc(B(O)O)cc5)cc34)C21 (configuration not stated) | 4910 | 2130 | 2390 | – | – | – | – |
| CN1c2ccccc2C(=O)N2CCc3c([nH]c4ccc(OC(=O)OCc5ccc(B6OC(C)(C)C(C)(C)O6)cc5)cc34)C21 (configuration not stated) | 65 | 100 | 86 | Active | Active | Active | – |
| CN1c2ccccc2C(=O)N2CCc3c(n(C(=O)OC(C)(C)C)c4ccc(OCc5ccc(B(O)O)cc5)cc34)C21 (configuration not stated) | 520 | 7200 | 1580 | – | – | – | – |
| CN1c2ccccc2C(=O)N2CCc3c([nH]c4ccc(OCc5ccc(B(O)O)cc5)cc34)C21 (configuration not stated) | 120 | 74 | 110 | Active | Active | Active | – |
| CN1c2ccc(F)cc2C(=O)N2CCc3c([nH]c4ccc(OCc5ccc(B6OC(C)(C)C(C)(C)O6)cc5)cc34)C21 (configuration not stated) | 150 | 120 | 97 | – | – | – | – |
| COc1cc([C@@H]2c3cc4c(cc3[C@@H](O[C@@H]3O[C@@H]5CO[C@@H](C)O[C@H]5[C@H](O)[C@H]3O)[C@H]3COC(=O)[C@H]23)OCO4)cc(OC)c1O | – | – | – | – | – | – | inhibition [7]: Active |
| CN1c2ccc(F)cc2C(=O)N2CCc3c([nH]c4ccc(OC(=O)OCc5ccc(B(O)O)cc5)cc34)C21 (configuration not stated) | 41 | 44 | 32 | Active | Active | Active | Activity [8]: 7.6%; Activity [9]: 56.44%; Activity [10]: 5.41%; inhibition [11]: Active; Activity [12]: 48.96%; Drug metabolism [13]: Dose-dependent effect; Activity [14]: 54.28%; Activity [15]: 43.36%; Retention_time [16]: 8.6 min; Activity [17]: 64.47%; Activity [18]: Dose-dependent effect; half-life at 1 µM [19]: 0.74 min; inhibition [7]: Active; Activity [20]: 43.45%; Activity [21]: 14.09%; Activity [22]: 29.47%; Activity [23]: 51.23%; Drug metabolism [24]: Tde; Activity [25]: 44.4% |
| CN1c2ccc(F)cc2C(=O)N2CCc3c([nH]c4ccc(B(O)O)cc34)C21 (configuration not stated) | 63 | 40 | 94 | – | – | Active | – |
| CN1c2ccc(F)cc2C(=O)N2CCc3c([nH]c4ccc(B5OC(C)(C)C(C)(C)O5)cc34)C21 (configuration not stated) | 170 | 110 | 960 | – | – | – | – |
